# According to ChEMBL document CHEMBL1141940, “N-[(3S)-1-benzylpyrrolidin-3-yl]-(2-thienyl)benzamides: human dopamine D4 ligands with high affinity for the 5-HT2A receptor” (Bioorg Med Chem Lett, 2005):
# What was measured:
# [1] = molecular target: T1, D(4) dopamine receptor (Homo sapiens, UniProt P21917); assay: Displacement of [3H]spiperone from cloned human dopamine D4.2 receptor in […] cells; format: cell-based
# T1 sequence (P21917 whole entry): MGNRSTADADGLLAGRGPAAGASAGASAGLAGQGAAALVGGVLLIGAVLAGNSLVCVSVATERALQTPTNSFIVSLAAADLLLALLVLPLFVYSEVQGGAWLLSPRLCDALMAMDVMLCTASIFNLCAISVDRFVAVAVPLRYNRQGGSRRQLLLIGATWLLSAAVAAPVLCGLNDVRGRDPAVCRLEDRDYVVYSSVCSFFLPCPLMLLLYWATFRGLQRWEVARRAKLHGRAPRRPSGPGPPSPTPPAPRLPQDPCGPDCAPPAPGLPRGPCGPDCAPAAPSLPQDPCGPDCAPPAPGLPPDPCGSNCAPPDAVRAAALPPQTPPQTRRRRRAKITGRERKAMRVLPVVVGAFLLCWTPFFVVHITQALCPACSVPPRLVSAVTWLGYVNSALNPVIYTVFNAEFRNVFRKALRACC
# In short: (§1)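 […] cells stably transfected with cloned receptor: hD4 (D4.2 subtype) with [3H]spiperone, h5-HT2A with [3H]ketanserin. Non-specific binding was defined with methysergide. Ki came from Cheng–Prusoff conversion and is the mean of at least two independent determinations ± SEM.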
# [2] = molecular target: T2, 5-hydroxytryptamine receptor 2A (Homo sapiens, UniProt P28223); assay: Inhibitory activity against cloned human 5HT2A receptor in […] cells at 100 nM; format: cell-based
# T2 sequence (P28223 whole entry): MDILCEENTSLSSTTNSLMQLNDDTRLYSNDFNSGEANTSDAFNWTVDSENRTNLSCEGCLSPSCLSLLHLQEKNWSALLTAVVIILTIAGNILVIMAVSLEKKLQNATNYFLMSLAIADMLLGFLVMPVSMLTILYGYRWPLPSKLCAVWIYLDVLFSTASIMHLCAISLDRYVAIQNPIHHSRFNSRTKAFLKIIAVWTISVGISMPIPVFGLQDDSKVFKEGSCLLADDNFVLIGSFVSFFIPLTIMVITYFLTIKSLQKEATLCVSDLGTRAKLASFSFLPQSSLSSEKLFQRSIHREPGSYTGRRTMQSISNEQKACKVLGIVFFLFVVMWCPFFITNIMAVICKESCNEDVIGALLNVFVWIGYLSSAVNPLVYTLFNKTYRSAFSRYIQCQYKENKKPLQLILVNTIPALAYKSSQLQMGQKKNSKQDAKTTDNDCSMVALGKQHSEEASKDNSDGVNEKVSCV
# [3] = molecular target: T3, D(2) dopamine receptor (Homo sapiens, UniProt P14416); assay: Inhibitory activity against human dopamine D2(short) receptor in rat pituitary GH4C1 cells at 100 nM; format: cell-based; conditions: Pituitary gland cell
# T3 sequence (P14416 whole entry): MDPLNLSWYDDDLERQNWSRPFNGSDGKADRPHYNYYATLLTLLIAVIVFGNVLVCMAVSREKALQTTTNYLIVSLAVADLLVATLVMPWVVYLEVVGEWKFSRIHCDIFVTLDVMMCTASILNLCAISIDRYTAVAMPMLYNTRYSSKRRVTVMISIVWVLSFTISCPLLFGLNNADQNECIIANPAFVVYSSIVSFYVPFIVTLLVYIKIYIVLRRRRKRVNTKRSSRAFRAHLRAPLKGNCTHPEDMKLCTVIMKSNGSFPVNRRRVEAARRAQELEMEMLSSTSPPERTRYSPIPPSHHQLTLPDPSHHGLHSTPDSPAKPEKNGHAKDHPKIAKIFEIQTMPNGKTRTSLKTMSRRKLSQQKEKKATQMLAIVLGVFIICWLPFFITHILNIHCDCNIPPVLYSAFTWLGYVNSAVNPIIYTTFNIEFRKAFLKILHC
# [4] = molecular target: T4, Adrenergic receptor alpha-1 (Rattus norvegicus) (UniProt P15823+P23944+P43140); assay: Inhibitory activity against adrenergic alpha1 receptor in rat frontal cortex tissue at 100 nM; format: tissue-based
# [5] = molecular target: T2, 5-hydroxytryptamine receptor 2A; assay: Displacement of [3H]ketanserin from cloned human 5HT2A receptor in […] cells; format: cell-based; in short: as §1
# [6] = molecular target: T3, D(2) dopamine receptor; assay: Displacement of [3H]spiperone from human dopamine D2(short) receptor in rat pituitary GH4C1 cells; format: cell-based, Pituitary gland cell
# In short: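 Rat pituitary GH4C1 cells stably expressing cloned hD2 (short isoform), with [3H]spiperone displacement. Non-specific binding was defined with […]. Ki was calculated by Cheng–Prusoff transformation.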
# [7] = molecular target: T5, Adrenergic receptor alpha-1 (Rattus norvegicus, UniProt P15823+P23944+P43140); assay: Displacement of 7-methoxy-[3H]prazosin from adrenergic alpha-1 receptor in rat frontal cortex tissue; format: tissue-based
# T5 sequence (P15823 whole entry): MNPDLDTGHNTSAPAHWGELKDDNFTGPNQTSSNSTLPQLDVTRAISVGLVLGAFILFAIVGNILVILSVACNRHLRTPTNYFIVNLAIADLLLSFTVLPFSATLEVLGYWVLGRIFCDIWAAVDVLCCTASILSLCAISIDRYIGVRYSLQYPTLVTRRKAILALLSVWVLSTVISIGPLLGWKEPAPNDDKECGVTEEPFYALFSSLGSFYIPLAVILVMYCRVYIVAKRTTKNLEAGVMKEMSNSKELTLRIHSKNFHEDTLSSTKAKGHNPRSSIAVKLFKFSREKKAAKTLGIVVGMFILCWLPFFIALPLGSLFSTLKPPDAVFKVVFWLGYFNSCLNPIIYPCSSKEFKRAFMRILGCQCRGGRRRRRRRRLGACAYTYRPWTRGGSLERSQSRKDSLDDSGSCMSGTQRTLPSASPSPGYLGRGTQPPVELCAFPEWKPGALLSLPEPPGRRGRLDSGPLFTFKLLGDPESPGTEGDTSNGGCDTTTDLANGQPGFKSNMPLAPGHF
# T5 sequence (P23944 whole entry): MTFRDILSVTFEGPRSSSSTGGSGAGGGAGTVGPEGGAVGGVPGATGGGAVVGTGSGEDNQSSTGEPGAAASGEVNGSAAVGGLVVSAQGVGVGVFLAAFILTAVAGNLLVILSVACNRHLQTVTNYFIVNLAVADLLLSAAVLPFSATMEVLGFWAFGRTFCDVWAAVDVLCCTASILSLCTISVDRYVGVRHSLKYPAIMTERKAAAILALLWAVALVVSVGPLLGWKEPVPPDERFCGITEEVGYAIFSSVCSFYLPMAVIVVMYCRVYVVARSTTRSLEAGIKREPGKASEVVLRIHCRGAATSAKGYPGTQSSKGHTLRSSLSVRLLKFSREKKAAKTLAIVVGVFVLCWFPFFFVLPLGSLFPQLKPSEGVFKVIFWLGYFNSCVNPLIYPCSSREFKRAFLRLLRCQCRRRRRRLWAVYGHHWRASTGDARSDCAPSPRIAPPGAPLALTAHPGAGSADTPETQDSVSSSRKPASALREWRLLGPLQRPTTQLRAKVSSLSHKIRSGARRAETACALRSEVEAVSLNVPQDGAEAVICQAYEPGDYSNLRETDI
# T5 sequence (P43140 whole entry): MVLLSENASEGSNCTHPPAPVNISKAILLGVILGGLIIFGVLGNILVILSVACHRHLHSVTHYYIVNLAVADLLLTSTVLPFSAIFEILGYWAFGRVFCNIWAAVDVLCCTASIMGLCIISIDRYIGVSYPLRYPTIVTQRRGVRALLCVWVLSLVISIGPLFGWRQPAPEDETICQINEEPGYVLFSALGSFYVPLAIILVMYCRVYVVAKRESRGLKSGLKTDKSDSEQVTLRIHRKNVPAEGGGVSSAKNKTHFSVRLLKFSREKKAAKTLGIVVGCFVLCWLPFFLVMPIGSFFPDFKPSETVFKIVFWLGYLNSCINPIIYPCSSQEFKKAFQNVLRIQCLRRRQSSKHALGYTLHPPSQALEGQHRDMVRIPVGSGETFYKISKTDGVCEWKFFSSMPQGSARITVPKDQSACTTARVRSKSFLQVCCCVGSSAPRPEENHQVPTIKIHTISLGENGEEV
# In short: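 Rat frontal cortex tissue as receptor source, with 7-methoxy-[3H]prazosin as radioligand. Non-specific binding was defined with […]. Ki was obtained by Cheng–Prusoff transformation and reported as the mean of at least two independent determinations ± SEM.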
# [8] = molecular target: T4, Adrenergic receptor alpha-1 (Rattus norvegicus); assay: Inhibitory activity against adrenergic alpha-1 receptor in rat frontal cortex tissue at 1 uM; format: tissue-based
Ki [1] [nM],inhibition [2] [%],inhibition [3] [%],inhibition [4] [%],Ki [5] [nM],Ki [6] [nM],Ki [7] [nM],inhibition [8] [%],Compound
22,76,0,0,,,,,O=C(N[C@H]1CCN(Cc2cccc(C(F)(F)F)c2)C1)c1ccc(-c2cccs2)cc1
14,,,,22,4460,920,,COc1cccc(CN2CC[C@H](NC(=O)c3ccc(-c4cccs4)cc3)C2)c1
4,,,,610,60,80,,Cc1ccc(CN2CC[C@H](NC(=O)c3cccc(-c4cccs4)c3)C2)cc1
14,,7,,130,,,2,O=C(N[C@H]1CCN(Cc2ccc(C(F)(F)F)cc2)C1)c1ccc(-c2cccs2)cc1
,,,,460,,,,O=C(N[C@H]1CCN(Cc2ccccc2)C1)c1cccc(-c2cccs2)c1
7,89,,,,1800,400,,O=C(N[C@H]1CCN(Cc2ccc3c(c2)OCO3)C1)c1ccc(-c2cccs2)cc1
16,,,,1100,230,220,,O=C(N[C@H]1CCN(Cc2ccc(Cl)cc2)C1)c1cccc(-c2cccs2)c1
52,,,,5600,500,1200,,O=C(N[C@H]1CCN(Cc2ccc(OC(F)(F)F)cc2)C1)c1cccc(-c2cccs2)c1
14,,,,16,18000,10000,,O=C(N[C@H]1CCN(Cc2ccc(F)c(F)c2)C1)c1ccc(-c2cccs2)cc1
5,,,,14,1500,420,,O=C(N[C@H]1CCN(Cc2ccc(F)cc2)C1)c1ccc(-c2cccs2)cc1
21,,,,740,1300,360,,O=C(N[C@H]1CCN(Cc2ccc(C(F)(F)F)cc2)C1)c1cccc(-c2cccs2)c1
,,,,1.8,,,,O=C(N[C@H]1CCN(Cc2ccccc2)C1)c1ccc(-c2cccs2)cc1
78,,7,,140,,16000,,O=C(N[C@H]1CCN(Cc2ccc(OC(F)(F)F)cc2)C1)c1ccc(-c2cccs2)cc1
33,89,,,,38000,6900,,O=C(N[C@H]1CCN(Cc2ccccc2F)C1)c1ccc(-c2cccs2)cc1
15,,,,22,29000,5000,,O=C(N[C@H]1CCN(Cc2ccc(Cl)c(Cl)c2)C1)c1ccc(-c2cccs2)cc1
